The text below walks through data of ChEMBL document CHEMBL1123718, “Analogues and derivatives of tenoxicam. 1. Synthesis and antiinflammatory activity of analogues with different residues on the ring nitrogen and the amide nitrogen” (1987).

For experiment [1], the system named is Rattus norvegicus. The experiment in a line: Anti-inflammatory activity was assessed by estimating kaolin-induced edema in rat hind paw, by administering orally. The experiment is classed as functional. Conditions: po. The method, boiled down: (§1)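 Female Füllinsdorf albino rats (about 70 g) got 0.1 mL of 10% kaolin suspension s.c. into the right hind paw. Drug in 0.5% tragacanth was given po 0.5 h before and 3.5 h after kaolin. Paw diameter was measured, and edema inhibition was expressed as % of controls. A phenylbutazone 30 mg/kg po validation group ran in each set. ED30 came from group means graphically, or from logit analysis with 95% CI.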

The test system of experiment [2] is Rattus norvegicus. The experiment in a line: Anti-inflammatory activity was assessed by estimating threshold pain response after oral administration to rats. The format is functional. The method, boiled down:
(§2)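 Kaolin paw model in female Füllinsdorf rats (about 70 g): 0.1 mL of 10% kaolin s.c. into the right hind paw, with oral drug in 0.5% tragacanth at 0.5 h before and 3.5 h after. Pressure pain threshold was measured after kaolin, and its increase was expressed as % of controls. ED100 was read graphically from group means, or by logit analysis with 95% CI.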

Experiment [3] deals with Rattus norvegicus. The experiment in a line: Ulcerogenic potential was assessed in a rat model by the enhancement of stress-induced gastric mucosal lesions after oral administration. The experiment is classed as functional. Conditions: Gastric mucosa. The method, boiled down: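 Female Füllinsdorf albino rats (about 160 g) were starved 24 h and given drug po in 0.5% tragacanth. They then had 2 h cold-water stress (22.5 °C) and were sacrificed. Rats with macroscopic gastric mucosal erosions were counted. ED50 was defined as the dose giving lesions in 50% of animals and calculated by probit analysis with 95% CI.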

Experiment [4] deals with Rattus norvegicus. The experiment in a line: Anti-inflammatory activity was assessed by estimating kaolin-induced edema in rat hind paw, by administering orally;NE not effective up to 100 mg/kg. Also noted: dose 100 mg/kg. The format is functional, organism-based. The essentials: as §1
The test system of experiment [5] is Rattus norvegicus. Description: Anti-inflammatory activity was assessed by estimating threshold pain response after oral administration to rats; NE denotes not effective up to 100 mg/kg. The format is functional, organism-based. On the set-up: dose 100 mg/kg. The essentials: as §2
Experiment [6] relates to Rattus norvegicus. The experiment in a line: Anti-inflammatory activity was assessed by estimating kaolin-induced edema in rat hind paw, by administering orally;NE denotes not effective up to 100 mg/kg. On the set-up: dose 100 mg/kg. The format is functional, organism-based. The method, boiled down: as §1
Experiment [7] relates to Rattus norvegicus. The experiment in a line: Anti-inflammatory activity was assessed by estimating kaolin-induced edema in rat hind paw, by administering orally; NE not effective up to 100 mg/kg. The format is functional, organism-based. On the set-up: dose 100 mg/kg. The essentials: as §1
The test system of experiment [8] is Rattus norvegicus. Description: Anti-inflammatory activity was assessed by estimating threshold pain response after oral administration to rats; NE not effective up to 100 mg/kg. The format is functional, organism-based. On the set-up: dose 100 mg/kg. The method, boiled down:
as §2

For experiment [9], the system named is Rattus norvegicus. Description: Anti-inflammatory activity was assessed by estimating kaolin-induced edema in rat ind paw, by administering orally. The format is functional. The following applies: po. The method, boiled down:
as §1

Experiment [10] has as its system Rattus norvegicus. The experiment in a line: Anti-inflammatory activity was assessed by estimating threshold pain response after oral administration to rats;NE not effective up to 100 mg/kg. The experiment is classed as functional, organism-based. On the set-up: dose 100 mg/kg. The essentials:
as §2

`CN1C(C(=O)Nc2ccccc2)=C(O)c2sccc2S1(=O)=O`: the ED30 in the experiment on Rattus norvegicus [1] was greater than 100 mg/kg. In the experiment on Rattus norvegicus [2], the ED100 is 75 mg/kg.
For the compound `CN1C(C(=O)Nc2nccs2)=C(O)c2sccc2S1(=O)=O`, the ED30 in the experiment with Rattus norvegicus [1] was 20 mg/kg. For the same compound, the ED100 in the experiment on Rattus norvegicus [2] is 14 mg/kg. Moreover, the ED50 with Rattus norvegicus [3] stood at 2.2 mg/kg.
As for `CCN1C(C(=O)Nc2ccccn2)=C(O)c2sccc2S1(=O)=O`, the ED30 entry with Rattus norvegicus [4] is “No effect”. Also, the ED100 in the experiment on Rattus norvegicus [2] is 24 mg/kg.
Consider `CN1C(C(=O)Nc2ccncc2)=C(O)c2sccc2S1(=O)=O`, for which the ED100 entry in the experiment on Rattus norvegicus [5] was “No effect”. Besides, in the experiment with Rattus norvegicus [6], the ED30 entry is “No effect”.
In the case of `Cc1cc(NC(=O)C2=C(O)c3sccc3S(=O)(=O)N2C)nc(C)n1`, the ED30 result in the experiment on Rattus norvegicus [7] is “No effect”. Moreover, in the experiment on Rattus norvegicus [8], the ED100 result is “No effect”.
As for `O=C(Nc1ccccn1)C1=C(O)c2sccc2S(=O)(=O)N1`, in the experiment with Rattus norvegicus [1], the ED30 was greater than 100 mg/kg. In the experiment on Rattus norvegicus [2], the ED100 is greater than 100 mg/kg.
Regarding `CN1C(C(=O)Nc2ccc(O)cc2)=C(O)c2sccc2S1(=O)=O`, the ED100 entry in the experiment on Rattus norvegicus [5] is “No effect”. Besides, the ED30 result in the experiment on Rattus norvegicus [6] is “No effect”.
Take `CN1C(C(=O)Nc2ncccn2)=C(O)c2sccc2S1(=O)=O`: the ED30 result in the experiment on Rattus norvegicus [4] was “No effect”. Besides, the ED100 result with Rattus norvegicus [8] was “No effect”.
In the case of `CN1C(C(=O)Nc2cccc(Cl)c2)=C(O)c2sccc2S1(=O)=O`, the ED30 with Rattus norvegicus [1] is greater than 100 mg/kg. In addition, the ED100 with Rattus norvegicus [2] was greater than 100 mg/kg.
For the compound `CN1C(C(=O)Nc2ccccn2)=C(O)c2sccc2S1(=O)=O` [TENOXICAM], the ED30 in the experiment on Rattus norvegicus [1] was 2.6 mg/kg. For the same compound, the ED100 in the experiment with Rattus norvegicus [2] is 5.3 mg/kg. For the same compound, in the experiment with Rattus norvegicus [3], the ED50 stood at 0.7 mg/kg.
`CN1C(C(=O)Nc2cccnc2)=C(O)c2sccc2S1(=O)=O`: the ED30 in the experiment on Rattus norvegicus [9] is 63.7 mg/kg. Moreover, in the experiment with Rattus norvegicus [2], the ED100 is greater than 100 mg/kg. For the same compound, the ED50 in the experiment on Rattus norvegicus [3] was determined as 6.3 mg/kg.
Consider `Cc1cccc(NC(=O)C2=C(O)c3sccc3S(=O)(=O)N2C)c1`, for which the ED30 in the experiment with Rattus norvegicus [1] was 43.4 mg/kg. Further, the ED100 in the experiment with Rattus norvegicus [2] was 3.9 mg/kg. In addition, in the experiment with Rattus norvegicus [3], the ED50 is 7 mg/kg.
For `CN1C(C(=O)Nc2cnccn2)=C(O)c2sccc2S1(=O)=O` the same measures were 70 mg/kg, 56 mg/kg and 1.8 mg/kg.
`Cc1noc(NC(=O)C2=C(O)c3sccc3S(=O)(=O)N2C)c1C`: the ED30 result in the experiment on Rattus norvegicus [4] is “No effect”. Further, the ED100 entry in the experiment on Rattus norvegicus [10] is “No effect”.
Consider `Cc1cc(NC(=O)C2=C(O)c3sccc3S(=O)(=O)N2C)no1`, for which the ED30 in the experiment on Rattus norvegicus [1] is 20 mg/kg. Besides, the ED100 in the experiment with Rattus norvegicus [2] is 24 mg/kg.
Take `Cc1cccc(NC(=O)C2=C(O)c3sccc3S(=O)(=O)N2C)n1`: the ED30 in the experiment on Rattus norvegicus [1] is 30 mg/kg. Moreover, the ED100 with Rattus norvegicus [2] was 27.4 mg/kg. Besides, the ED50 in the experiment with Rattus norvegicus [3] was 0.5 mg/kg.
For `CN1C(C(=O)Nc2ccccn2)=C(O)c2ccccc2S1(=O)=O` [PIROXICAM] the same measures were 1.9 mg/kg, 4 mg/kg and 0.5 mg/kg.

As usually defined, the ED50 is the dose that gives a 50% effect, or the effect in half of the subjects.
